Here are results for one compound from PMC10213863 (Cell Reports Medicine, 2023).

One data set relates to mouse blood. Put plainly: Cell viability in mouse blood. The class given is cell-based. The conditions noted are these: up to 10 μM. Summed up:
(§1)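 Fresh human blood or 129/Sv mouse blood was taken into citrate and diluted 1:1 with RPMI1640. It was pre-incubated 30 min at 37°C, 5% CO2 with increasing concentrations of test compound or 0.25% v/v DMSO (final). Blood was then stimulated with TLR agonists at doses from earlier work, or with R848 (3 μM), and cytokines were quantified. Viability was checked by ATPlite luminescence.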

The target of data set [1] is T1, TLR9 (Homo sapiens, UniProt Q9NR96).
T1 sequence (Q9NR96 26-1032): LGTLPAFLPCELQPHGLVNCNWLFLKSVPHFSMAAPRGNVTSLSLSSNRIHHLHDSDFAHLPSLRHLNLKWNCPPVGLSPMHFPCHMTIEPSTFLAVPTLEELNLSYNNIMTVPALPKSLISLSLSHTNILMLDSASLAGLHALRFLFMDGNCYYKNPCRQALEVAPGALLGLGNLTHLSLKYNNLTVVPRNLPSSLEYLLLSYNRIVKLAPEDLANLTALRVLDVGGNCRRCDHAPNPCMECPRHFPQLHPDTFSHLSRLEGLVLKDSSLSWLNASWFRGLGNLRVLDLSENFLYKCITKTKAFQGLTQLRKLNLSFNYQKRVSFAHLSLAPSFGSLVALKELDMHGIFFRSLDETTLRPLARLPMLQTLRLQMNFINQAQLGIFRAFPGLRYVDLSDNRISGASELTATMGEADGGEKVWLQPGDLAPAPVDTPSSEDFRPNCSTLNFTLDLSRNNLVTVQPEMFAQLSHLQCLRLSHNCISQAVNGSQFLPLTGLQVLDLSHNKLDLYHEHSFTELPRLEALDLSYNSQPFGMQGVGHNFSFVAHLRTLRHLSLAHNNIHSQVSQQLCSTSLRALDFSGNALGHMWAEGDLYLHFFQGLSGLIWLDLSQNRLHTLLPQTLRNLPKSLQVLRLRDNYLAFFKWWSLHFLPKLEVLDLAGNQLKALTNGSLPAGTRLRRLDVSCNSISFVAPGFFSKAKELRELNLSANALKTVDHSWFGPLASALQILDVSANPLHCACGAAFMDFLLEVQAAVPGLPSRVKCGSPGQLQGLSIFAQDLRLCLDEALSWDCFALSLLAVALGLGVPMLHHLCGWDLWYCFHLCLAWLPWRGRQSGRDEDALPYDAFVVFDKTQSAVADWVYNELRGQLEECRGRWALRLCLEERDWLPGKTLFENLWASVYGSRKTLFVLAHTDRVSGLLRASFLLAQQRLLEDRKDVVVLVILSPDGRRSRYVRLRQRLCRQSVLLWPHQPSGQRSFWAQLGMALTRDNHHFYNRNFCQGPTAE
As to the kind of experiment: Isolated human pDC assay, ODN2216-driven IFN-α. The class given is cell-based. The conditions noted are these: fixed dose of MHV370. An outline of the steps: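 pDCs were negatively enriched from PBMCs and resuspended in RPMI1640 with 10 ng/mL recombinant human IL-3. They were pre-treated 30 min with test compound or 0.25% v/v DMSO. Stimulation was 20 h at 37°C, 5% CO2 with ssRNA40 (10 μg/mL plus 25 μg/mL DOTAP) or ODN2216 (0.3 μM). IFN-α in supernatants was read by AlphaLisa; viability by CellTiter-Glo.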

The next data set concerns the target NOD1 (Homo sapiens, UniProt Q9Y239). Put plainly: Ramos Blue reporter B cell line, Tri-DAP stimulation. The class given is cell-based. The conditions noted are these: Ramos cells; up to 10 μM; n = 4, data not shown. Summed up:
(§2)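 Ramos Blue B reporter cells were pre-treated 30 min at 37°C, 5% CO2 with increasing concentrations of test compound or 0.25% v/v DMSO. They were then stimulated with the respective agonist, and reporter activity was read.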

In data set [2] the target is T1, TLR9. Put plainly: Human whole blood assay, ODN-IFN-α. The class given is cell-based. Summed up:
as §1

The next data set concerns the target T2, TLR7 (Mus musculus, UniProt P58681).
T2 sequence (P58681 27-1050): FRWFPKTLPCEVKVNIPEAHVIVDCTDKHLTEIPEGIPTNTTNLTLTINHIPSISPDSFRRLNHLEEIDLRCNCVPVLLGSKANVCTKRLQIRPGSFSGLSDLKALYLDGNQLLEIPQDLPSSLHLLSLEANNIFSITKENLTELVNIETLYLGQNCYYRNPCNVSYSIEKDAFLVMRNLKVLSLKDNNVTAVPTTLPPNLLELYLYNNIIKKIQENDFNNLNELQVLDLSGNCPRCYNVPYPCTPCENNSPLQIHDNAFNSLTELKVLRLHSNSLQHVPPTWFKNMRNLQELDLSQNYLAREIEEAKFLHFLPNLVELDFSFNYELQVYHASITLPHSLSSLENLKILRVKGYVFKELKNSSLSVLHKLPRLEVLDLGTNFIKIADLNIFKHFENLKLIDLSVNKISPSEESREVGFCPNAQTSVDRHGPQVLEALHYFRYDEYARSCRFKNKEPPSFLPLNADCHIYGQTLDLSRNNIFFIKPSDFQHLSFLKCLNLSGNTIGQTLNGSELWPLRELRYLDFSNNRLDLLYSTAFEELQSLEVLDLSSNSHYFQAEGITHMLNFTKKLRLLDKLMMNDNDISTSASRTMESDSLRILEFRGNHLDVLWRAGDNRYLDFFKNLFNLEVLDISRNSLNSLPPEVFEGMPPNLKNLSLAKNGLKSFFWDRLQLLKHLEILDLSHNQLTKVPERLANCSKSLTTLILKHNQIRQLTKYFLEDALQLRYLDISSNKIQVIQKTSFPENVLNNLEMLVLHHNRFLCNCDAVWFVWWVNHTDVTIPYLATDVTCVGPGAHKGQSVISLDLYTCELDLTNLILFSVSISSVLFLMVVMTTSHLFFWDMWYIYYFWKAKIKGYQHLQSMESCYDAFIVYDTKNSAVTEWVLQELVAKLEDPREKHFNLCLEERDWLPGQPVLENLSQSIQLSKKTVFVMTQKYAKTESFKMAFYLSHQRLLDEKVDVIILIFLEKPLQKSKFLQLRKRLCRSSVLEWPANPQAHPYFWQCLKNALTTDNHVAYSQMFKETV
Type of data set: in vivo. The following applies: mice; single oral dose 5 mg/kg.

The next data set has as its target TLR1/2 (Homo sapiens, UniProt O60603+Q15399). Put plainly: Ramos Blue reporter B cell line, Pam3CSK4 stimulation. Type of data set: cell-based. The conditions noted are these: Ramos cells; up to 10 μM; n = 4, data not shown. An outline of the steps:
as §2

Sequence of TLR1/2 (Q15399 25-786): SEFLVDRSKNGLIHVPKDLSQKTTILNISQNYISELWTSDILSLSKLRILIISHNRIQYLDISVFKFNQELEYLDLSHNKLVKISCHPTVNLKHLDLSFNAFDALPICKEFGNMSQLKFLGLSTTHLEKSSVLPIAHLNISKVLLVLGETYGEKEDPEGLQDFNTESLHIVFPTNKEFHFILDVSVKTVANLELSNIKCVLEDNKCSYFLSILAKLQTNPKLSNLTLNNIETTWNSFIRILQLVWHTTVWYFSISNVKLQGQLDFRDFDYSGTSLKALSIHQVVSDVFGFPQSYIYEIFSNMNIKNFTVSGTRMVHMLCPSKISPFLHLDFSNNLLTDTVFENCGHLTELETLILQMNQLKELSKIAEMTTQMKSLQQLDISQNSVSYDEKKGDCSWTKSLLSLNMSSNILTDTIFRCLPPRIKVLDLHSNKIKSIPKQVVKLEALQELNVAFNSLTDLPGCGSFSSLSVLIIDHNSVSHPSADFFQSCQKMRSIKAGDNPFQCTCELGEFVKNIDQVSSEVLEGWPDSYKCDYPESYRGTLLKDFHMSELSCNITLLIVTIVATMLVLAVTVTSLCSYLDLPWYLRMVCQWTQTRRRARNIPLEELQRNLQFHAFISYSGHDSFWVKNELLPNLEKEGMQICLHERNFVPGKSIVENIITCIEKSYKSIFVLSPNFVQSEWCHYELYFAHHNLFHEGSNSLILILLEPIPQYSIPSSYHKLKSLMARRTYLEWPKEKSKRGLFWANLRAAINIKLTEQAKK
Sequence of TLR1/2 (O60603 21-784): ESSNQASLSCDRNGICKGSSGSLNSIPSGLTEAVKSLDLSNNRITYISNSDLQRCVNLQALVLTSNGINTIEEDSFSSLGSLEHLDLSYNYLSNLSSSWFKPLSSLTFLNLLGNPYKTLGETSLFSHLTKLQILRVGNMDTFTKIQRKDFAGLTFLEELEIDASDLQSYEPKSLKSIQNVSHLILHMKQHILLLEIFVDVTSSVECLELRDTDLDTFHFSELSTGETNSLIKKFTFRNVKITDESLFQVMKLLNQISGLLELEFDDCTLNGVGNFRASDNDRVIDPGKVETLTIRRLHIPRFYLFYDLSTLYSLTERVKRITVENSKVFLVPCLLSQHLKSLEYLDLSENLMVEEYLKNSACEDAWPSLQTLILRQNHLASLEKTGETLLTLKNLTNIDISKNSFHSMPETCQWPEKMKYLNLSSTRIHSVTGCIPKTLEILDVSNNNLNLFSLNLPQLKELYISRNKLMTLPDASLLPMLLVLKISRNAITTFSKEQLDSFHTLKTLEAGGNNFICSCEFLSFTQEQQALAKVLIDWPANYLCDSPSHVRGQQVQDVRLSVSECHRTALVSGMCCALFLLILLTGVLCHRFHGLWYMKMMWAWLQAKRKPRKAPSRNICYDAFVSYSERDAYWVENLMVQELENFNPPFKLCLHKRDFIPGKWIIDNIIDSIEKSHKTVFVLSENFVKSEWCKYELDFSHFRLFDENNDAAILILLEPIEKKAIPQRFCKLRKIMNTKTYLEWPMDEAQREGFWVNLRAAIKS
Sequence of NOD1 (Q9Y239 whole entry): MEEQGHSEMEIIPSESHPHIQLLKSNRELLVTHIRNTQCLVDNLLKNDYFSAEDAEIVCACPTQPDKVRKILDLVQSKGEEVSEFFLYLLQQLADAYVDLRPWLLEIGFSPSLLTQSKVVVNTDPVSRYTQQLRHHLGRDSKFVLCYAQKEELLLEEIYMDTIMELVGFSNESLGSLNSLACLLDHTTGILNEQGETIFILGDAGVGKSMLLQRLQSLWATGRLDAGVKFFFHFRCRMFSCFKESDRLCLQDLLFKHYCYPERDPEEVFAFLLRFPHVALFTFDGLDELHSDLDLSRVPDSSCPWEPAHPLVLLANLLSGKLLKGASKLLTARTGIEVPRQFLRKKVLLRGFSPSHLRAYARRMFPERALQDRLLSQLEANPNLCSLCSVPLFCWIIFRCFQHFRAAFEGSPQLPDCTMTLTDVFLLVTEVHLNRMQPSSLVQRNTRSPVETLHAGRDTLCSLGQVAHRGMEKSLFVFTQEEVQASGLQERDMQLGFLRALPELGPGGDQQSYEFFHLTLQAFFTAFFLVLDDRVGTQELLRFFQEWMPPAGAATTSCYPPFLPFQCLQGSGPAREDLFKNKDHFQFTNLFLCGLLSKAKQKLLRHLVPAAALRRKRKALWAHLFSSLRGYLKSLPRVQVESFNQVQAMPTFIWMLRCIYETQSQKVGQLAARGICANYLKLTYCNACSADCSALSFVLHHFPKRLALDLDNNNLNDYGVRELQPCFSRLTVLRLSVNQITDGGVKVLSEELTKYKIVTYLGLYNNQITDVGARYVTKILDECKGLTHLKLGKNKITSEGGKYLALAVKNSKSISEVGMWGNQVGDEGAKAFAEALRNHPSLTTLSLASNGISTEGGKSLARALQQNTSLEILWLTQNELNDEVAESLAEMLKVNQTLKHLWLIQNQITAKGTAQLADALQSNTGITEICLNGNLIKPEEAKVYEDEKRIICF

As for `Cc1cc(N2CCc3c(c(C)nn3CC34CCC(NC(=O)[C@@H]5COCCN5)(CC3)CC4)C2)c2cnn(C)c2n1` [MHV370, (S)-N-(4-((5-(1,6-dimethyl-1H-pyrazolo[3,4-b]pyridin-4-yl)-3-methyl-4,5,6,7-tetrahydro-1H-pyrazolo[4,3-c]pyridin-1-yl)methyl)bicyclo[2.2.2]octan-1-yl)morpholine-3-carboxamide], the “effect on cell viability” value with mouse blood is “did not show”. Further, at TLR9 [1], the “ODN2216/TLR9-dependent IFN-α secretion from pDCs” value is on record as “did not block”. Besides, on NOD1, the “interference with NOD1-driven activity” value is “did not interfere”. In addition, the midpoint of inhibition against TLR9 [2], the IC50, lay at 1.32 µM. At TLR7, the “CD69 expression on B cells, ex vivo R848 stimulation of blood” value is reported as “marked inhibition of CD69 expression over a period of 8 h”. For the same compound, at TLR1/2, the “interference with TLR1/2-driven activity” value is “did not interfere”.
